Compounds with a hit are over-represented: about 3.4% of the library has one in this group of screens.
zfTRPN1 agonist = agonists of zebrafish TRPN1 channel; activation, % at 3 µM; actives 0.18% (n = 220,000); HEK293 zebrafish TRPN1-YFP, Fluo-8 calcium fluorescence; 100% = response to 87 µM carbachol;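 active means activation above its plate's cutoff, the mean activation of test wells on that plate plus 3 SD, cut at about 19% in these data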
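Control set: carbachol 87 µM as high control, DMSO as low control; system: HEK293 stable line with zebrafish TRPN1-YFP; read-out: % activation versus carbachol response; detection: intracellular calcium fluorescence with Fluo-8; doses: single test compound dose, 3 µM nominal, 0.3% DMSO; schedule: dye 1 h 37 °C plus 30 min RT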
GPR7 antagonist = antagonists of human GPR7 (neuropeptides B/W receptor 1) | P48145 | GPR7-expressing cells, fluorescence antagonist assay | inhibition, % at 4.4 µM | actives 1.1% (n = 290,000) | AID 1861; in the data active means inhibition above about 16%, passing the limit was not always enough;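 further: cells stimulated with the agonist NPW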
Target sequence (P48145 whole entry, looked up): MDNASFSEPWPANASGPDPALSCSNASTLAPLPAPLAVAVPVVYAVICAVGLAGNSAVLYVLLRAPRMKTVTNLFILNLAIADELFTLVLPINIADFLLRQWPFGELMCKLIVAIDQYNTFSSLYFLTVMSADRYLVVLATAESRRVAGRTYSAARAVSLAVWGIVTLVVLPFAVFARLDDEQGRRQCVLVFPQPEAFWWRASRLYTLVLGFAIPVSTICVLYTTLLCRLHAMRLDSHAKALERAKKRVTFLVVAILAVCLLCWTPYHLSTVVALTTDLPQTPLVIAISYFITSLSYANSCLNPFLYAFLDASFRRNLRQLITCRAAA
TAAR1 antag = antagonists of human TAAR1. Q96RJ0. CHO RD-HGA16 TAAR1, Fluo-8 calcium fluorescence, antagonist. inhibition, % at 3 µM. actives 1.5% (n = 360,000);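 active means inhibition above a per-plate cutoff, the mean inhibition of test compounds on that plate plus 3 SD, cut at about 49% in these data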
Target sequence (Q96RJ0 whole entry, looked up): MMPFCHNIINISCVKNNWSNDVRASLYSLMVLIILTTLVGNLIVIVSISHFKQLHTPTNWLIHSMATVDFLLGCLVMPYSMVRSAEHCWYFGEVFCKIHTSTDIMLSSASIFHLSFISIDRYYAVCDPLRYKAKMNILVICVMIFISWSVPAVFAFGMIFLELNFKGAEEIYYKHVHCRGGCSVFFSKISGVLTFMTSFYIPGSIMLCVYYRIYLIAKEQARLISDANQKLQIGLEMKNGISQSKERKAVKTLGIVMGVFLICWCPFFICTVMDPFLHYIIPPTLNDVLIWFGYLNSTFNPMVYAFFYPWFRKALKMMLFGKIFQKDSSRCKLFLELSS
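Assay system: RD-HGA16 CHO cells with stable hTAAR1 and Gα16 / Reagent: EC80 β-phenethylamine stimulus / Doses: 3 µM, single point / Timing: dye loading 75 min at 37 °C, then 30 min room temperature / Measured by: Fluo-8 intracellular calcium dye fluorescence, real-time kinetic reads / Controls: vehicle wells and EC80 agonist wells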
TRPML3 ag = human mucolipin-3 channel agonism; activation, % at 3 µM; actives 0.29% (n = 220,000); HEK293 TRPML3-YFP, Fluo-8 calcium fluorescence; 100% = the carbachol control signal; Q8TDD5;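 active means activation above its plate's cutoff, the mean activation of the plate's test wells plus 3 SD, cut at about 12% in these data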
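Test system: TRPML3-YFP stable HEK293 cells. Doses: single point at 3 µM. Incubation: dye loading 1 h 37 °C then 30 min ambient, 125 s read. Signal: Fluo-8 calcium dye fluorescence, ex 470-495, em 515-575 nm. Measure: percent activation from peak-to-basal fluorescence ratio, scaled between DMSO and carbachol.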
TAAR1 agonist = agonists of human TAAR1; Q96RJ0; CHO RD-HGA16 TAAR1, Fluo-8 calcium fluorescence; vehicle wells 0%, saturating PEA agonist 100%; activation, % at 3 µM; actives 0.99% (n = 360,000); AID 624467;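 active means activation above the mean activation of all test compounds in the run plus 3 SD, cut at about 38% in these data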
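Benchmarks: low control DMSO, high control PEA (EC100); System: CHO RD-HGA16 cells carrying human TAAR1 plus Gα16; Detection: Fluo-8 fluorescence, 5 s baseline then 140 s kinetic read; Schedule: 17-24 h plating, Fluo-8 75 min 37 °C, 30 min RT; Read-out basis: % activation from peak over basal fluorescence ratio, DMSO-to-PEA scaled.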
LANA-H2B inh = blocks KSHV LANA binding to histone H2A/H2B; inhibition, % (test concentration not listed); actives 0.6% (n = 320,000); cell-free LANA-H2A/H2B peptide, fluorescence polarization; Q9QR71; in the data active means inhibition mostly above about 10%, no sharp cut-off; inactive means mostly below about 6.7%
A number is an active result; i = inactive; nt = no result given; + = active, no number.

SMILES | zfTRPN1 agonist | GPR7 antagonist | TAAR1 antag | TRPML3 ag | TAAR1 agonist | LANA-H2B inh
CC(/C=N/NC(=O)c1ccncc1)=C\c1ccc(C(C)C)cc1 | i | i | 49 | i | i | i
COc1ccc(CNC(=O)c2cccc(S(=O)(=O)N3CCN(c4ccc(F)cc4)CC3)c2)cc1 | nt | nt | i | nt | i | nt
O=C(O)c1ccc(Cl)cc1NC(=O)C1CCN(S(=O)(=O)c2cccs2)CC1 | nt | nt | i | nt | i | nt
O=C(CNCc1ccccc1Cl)Nc1cc(S(=O)(=O)N2CCOCC2)ccc1Cl | nt | nt | i | nt | i | i
Cc1ccc(C(C)C)c(OCCNCCc2ccccc2)c1 | nt | i | i | nt | 43.9 | i
CC(C)CNC(=O)c1oc2ccccc2c1COc1ccccc1 | i | i | i | i | 38.5 | i
O=C(Cn1c2[n+](c3ccc(C(F)(F)F)cc31)CCCCC2)Nc1ccc(Br)cc1 | i | i | nt | i | nt | i
CC1=C(C)C(=O)N(CCC(=O)O)C1=O | i | i | i | i | i | i
OC(CNc1nc(-c2cccnc2)nc2ccccc12)c1ccccc1 (stereo not given) | nt | i | 49.0 | nt | i | i
CC(=O)Nc1ccc(S(=O)(=O)NC2=C(N3CCN(Cc4ccccc4)CC3)C(=O)c3ccccc3C2=O)cc1 | i | i | i | i | i | +
CCOC(=O)c1nn(-c2cccc(OC)c2)c(-c2ccccc2)c1C(=O)c1ccccc1 | i | i | 56 | i | i | i
O=C(Nc1ccc(Cl)cc1)OCC12COCN1COC2 | nt | nt | i | nt | i | nt
O=C(Nc1cccc(OC(F)(F)F)c1)c1ccc(-c2cccnc2)c2ccoc12 | nt | nt | i | nt | i | nt
COCCN1C[C@@H](CO)O[C@@H](n2cnc3c(N4CCOCC4)ncnc32)C1 | nt | nt | i | nt | i | nt
CCOc1ccc(S(=O)(=O)NCCC(=O)N2CCN(C(C)=O)CC2)cc1 | nt | nt | i | nt | i | nt
Cc1c(NC(=O)C(C)OC(=O)/C=C/c2ccccc2)c(=O)n(-c2ccccc2)n1C (stereo not given) | i | i | i | i | i | i
COc1cccc(NC(=O)CN(C)C(=O)c2cc(C)oc2C)c1 | nt | nt | i | nt | i | i
O=C(Nc1ccn(Cc2ccccc2F)n1)c1ccc(COc2ccccc2Cl)cc1 | i | i | 54.9 | i | i | i
O=C(CN1C(=O)NC(Cc2c[nH]c3ccccc23)C1=O)Nc1cccc(S(=O)(=O)N2CCOCC2)c1 (stereo not given) | i | i | i | i | i | 24.6
CCN(CC)CCNC(=O)C(=O)Nc1cc2c3c(c1)CCC(=O)N3CCC2 | nt | i | i | nt | i | 0.9
Cn1c(=O)c(Nc2ccc(Cl)cc2)c2c3c(cccc31)C(=O)c1ccccc1-2 | i | i | i | i | i | 66
C#CCN(Cc1cccc(F)c1)C(=O)c1nnc2c3cc(F)ccc3n(S(=O)(=O)c3ccc(OC)cc3)c2n1 | nt | nt | i | nt | i | nt
Cc1cc(NC(=O)c2cc(-c3ccco3)on2)nn1Cc1ccc(Cl)cc1 | i | i | i | i | i | 15
CC(=O)Nc1cccc(OCC(O)Cn2c(C)nc3ccccc32)c1 (stereo not given) | i | i | i | i | i | i
N#CC1=C(c2ccccc2)/C(=C/c2ccccc2)OC1=O | i | i | 58 | i | i | i
SMILES | zfTRPN1 agonist | GPR7 antagonist | TAAR1 antag | TRPML3 ag | TAAR1 agonist | LANA-H2B inh
C=CCN1C(c2ccc(Br)cc2)=CS/C1=C(/C#N)c1nnc(N2CCOCC2)n1-c1ccccc1 | i | i | i | i | i | i
CCOC(=O)[C@H]1[C@H]2COc3ccc(Cl)cc3[C@@H]2N2C(=O)c3cc(F)ccc3NC(=O)[C@@]12C | nt | nt | i | nt | i | i
CN(C)CCOCCOc1ccc(Cl)cc1C(C)(C)C | i | i | i | i | i | i
C=CCOc1ccc(C=CC(=O)c2c(O)c(OC)c(OC)c(OC)c2OC)cc1 | nt | nt | 68.7 | nt | i | nt
COC(=O)CN(c1cc(C(F)(F)F)ccc1Cl)S(C)(=O)=O | i | i | i | i | i | i
CCOc1ccc(OCCNC(=O)c2cc(C3CC3)nc3c2cnn3C(C)C)cc1 | nt | nt | 60 | nt | i | nt
COc1ccc(C(c2nnnn2C2CCCC2)N2CCN(C3CCCC3)CC2)cc1OC (stereo not given) | i | i | i | i | i | i
OC(CNC1CCCc2ccccc21)COc1c(Cl)cccc1Cl (stereo not given) | i | i | i | i | 69 | i
CN1/C(=C\C(=O)c2ccco2)C(C)(C)c2ccccc21 | i | i | 58 | i | i | i
N=c1n(CC(=O)c2ccc(Br)cc2)c2ccccc2n1Cc1ccccc1 | nt | nt | i | nt | 38 | i
CC1CCCC(NCC(O)COC(c2ccc(F)cc2)c2ccc(F)cc2)C1C (stereo not given) | i | 56 | i | i | i | i
O=C(c1cc(Cl)nc2ccccc12)N1CCN(S(=O)(=O)c2cccc(F)c2)CC1 | nt | nt | i | nt | i | i
COC(=O)c1cn(CC(=O)Nc2ccc(F)cc2)c2ccccc12 | i | i | i | i | i | 12
CCc1ccc(O)c(CNCCNCc2cc(CC)ccc2O)c1 | nt | nt | i | nt | 42 | i
CCOC(=O)C1(CC2CCCCO2)CCN(Cc2nccn2-c2cccc(C)c2)CC1 (stereo not given) | i | 19 | i | i | i | i
O=C(CCN1C(=O)CSc2ccccc21)Nc1cccc(C(F)(F)F)c1 | nt | nt | i | nt | i | nt
C=CCNCCCCOc1c(Cl)cc(C)cc1Br | i | i | i | i | i | i
S=C(Nc1ccc(Cl)cc1)NC1CCN(Cc2ccccc2)CC1 | i | i | i | i | 50.3 | i
C[C@H]1CC[C@H]2C(=O)N3[C@H](c4cccc(N5CCCC5=O)c4)[C@@H](C)CC[C@H]3C(=O)N2[C@@H]1c1cccc(N2CCCC2=O)c1 | i | i | nt | i | nt | i
COc1ccc(CSc2nc3ccccc3c(=O)[nH]2)cc1F | i | i | 49.5 | i | i | i
COC(=O)c1ccc(CN2C(=O)C(C)N(C(=O)c3c(F)cccc3F)c3ccccc32)cc1 (stereo not given) | nt | i | 83 | nt | 42 | i
COc1ccc(OC)c2sc(N(CCCN(C)C)C(=O)CCS(=O)(=O)c3ccccc3)nc12 | nt | nt | i | nt | i | i
COCCNC(=O)CN(C(=O)c1ccc(N2CCCC2)nc1)c1ccccc1 | i | 25 | i | i | i | i
COc1cccc(N2CCN(CC(=O)Nc3ccccc3C(=O)NCCc3ccccc3)CC2)c1 | nt | nt | 53 | nt | i | i
O=C(Nc1ccccc1C(=O)Nc1nnc(C(F)(F)F)s1)c1ccccc1Cl | 23 | i | i | 13 | i | i

Source: PubChem
